Bioassay records (PubChem BioAssay)
SENP7 block = inhibitors of human SENP7 protease; Q9BQF6; recombinant SENP7, Z-RLRGG-aminoluciferin luminescence, 40 min; inhibition, % at 5 µM; actives 1.5% (n = 330,000);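 active = inhibition above about 50% at the single test dose, limit read from the data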;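 also: plate controls were DMSO with enzyme for no effect and no enzyme buffer wells for full effect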
Target sequence (Q9BQF6 706-1050 limits assumed): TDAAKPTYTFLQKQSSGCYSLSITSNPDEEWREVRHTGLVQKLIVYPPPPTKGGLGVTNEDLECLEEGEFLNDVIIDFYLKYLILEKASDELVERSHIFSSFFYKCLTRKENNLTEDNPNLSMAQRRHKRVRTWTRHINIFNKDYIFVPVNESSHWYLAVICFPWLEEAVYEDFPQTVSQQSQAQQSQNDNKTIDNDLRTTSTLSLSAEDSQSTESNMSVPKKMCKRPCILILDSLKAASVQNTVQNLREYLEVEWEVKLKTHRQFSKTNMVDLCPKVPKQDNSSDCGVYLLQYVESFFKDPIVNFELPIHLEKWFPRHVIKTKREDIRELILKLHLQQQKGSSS
SENP1 FRET inh = inhibitors of human SENP1 SUMO protease catalytic domain; Q9P0U3; recombinant SENP1 catalytic domain, CyPet-SUMO1-YPet FRET cleavage; inhibition, % at 10 µM; actives 0.21% (n = 360,000); AID 624204;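 active = inhibition at least 30% at 10 µM, raw YFP signal under a set limit, fluorescence ratio 0.5 to 1.5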;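 also: 0% = enzyme with DMSO and 100% = no enzyme wells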
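system = hSENP1 catalytic domain, recombinant | reagent = SFCypet-SUMO1-SFYpet substrate at 25 nM | doses = one dose per compound, 10 µM, 0.5% DMSO | incubation = enzyme reaction for 50 min at room temperature, dark | measured by = FRET, CFP and YFP emission | controls = no-enzyme low, enzyme-DMSO high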
SENP8 block-1 = inhibitors of human SENP8 protease. purified SENP8, Z-RLRGG-aminoluciferin cleavage, luminescence. AID 2540. Q96LD8. inhibition, % at 10 µM. actives 1.2% (n = 330,000); in the data active = inhibition above about 50%
Target sequence (Q96LD8 whole entry, looked up): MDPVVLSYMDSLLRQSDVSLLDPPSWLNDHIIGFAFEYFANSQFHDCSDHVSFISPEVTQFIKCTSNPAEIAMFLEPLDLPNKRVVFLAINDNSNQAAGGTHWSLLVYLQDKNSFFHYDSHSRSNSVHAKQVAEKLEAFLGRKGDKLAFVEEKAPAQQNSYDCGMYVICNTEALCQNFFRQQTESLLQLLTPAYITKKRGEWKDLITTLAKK
SENP6 block = inhibitors of human SENP6 protease; Q9GZR1; Recombinant SENP6 catalytic domain, aminoluciferin luminescence; inhibition, % at 10 µM; actives 1.8% (n = 330,000);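 active = inhibition above about 50% at the single tested dose, limit read from the data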;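 also: plate controls were DMSO wells with enzyme for no effect and DMSO wells lacking enzyme for full effect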
SENP8 block-2 = blocks human SENP8 cleavage of Nedd8 substrate; Q96LD8; recombinant SENP8, Nedd8 substrate fluorescence; inhibition, % at 20 µM; actives 0.64% (n = 360,000); in the data active = inhibition mostly above about 40%, no sharp cut-off; inactive = mostly below about 27%
SENP8 confirm = human SENP8 inhibition, confirmed. Recombinant SENP8, Z-RLRGG-aminoluciferin luminescence, 60 min. inhibition, % at 12.5 µM. shares compounds with SENP7 block. actives 40% (n = 6,200);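 active = mean inhibition across replicates above about 50%, limit read from the data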
SENP6 confirm = human SENP6 inhibition, confirmed. shares compounds with SENP7 block. recombinant SENP6, Z-RLRGG-aminoluciferin luminescence. inhibition, % at 12.5 µM. actives 58% (n = 6,200)
SENP7 confirm = confirmation of human SENP7 protease inhibitors; shares compounds with SENP7 block; recombinant SENP7, Z-RLRGG-aminoluciferin luminescence, 40 min; inhibition, % at 12.5 µM; actives 69% (n = 6,200); AID 488917
Casp3 SENP sel = inhibits human caspase-3 in SENP selectivity test. purified caspase-3, Z-DEVD-aminoluciferin luminescence, 60 min. actives 60% (n = 6,200). shares compounds with SENP7 block. AID 488918. inhibition, % at 12.5 µM;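 active = mean inhibition above about 50%, limit read from the data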;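 also: plate controls were enzyme with DMSO for no effect and wells without caspase-3 for full effect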
SENP luc ctr = interferes with luciferase luminescence in SENP counter-screen; Pre-incubated SENP8/Z-RLRGG-aminoluciferin, luciferase luminescence interference; inhibition, % at 12.5 µM; actives 39% (n = 6,200); AID 488919; shares compounds with SENP7 block;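 active = mean inhibition above about 50% when retested at one dose, limit read from the data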;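 also: plate controls were DMSO wells with completed reaction for no effect and substrate without enzyme for full effect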
The depositor's hits bear a star. Sampled rows, rich in hits. Any-hit rate of the full collection: about 2.5%.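 The calls were made as follows, unless noted: active = mean inhibition above about 50% in the one-dose retest (limit read from the data); inactive = the rest.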

Cc1cc(C=C2C(=O)c3ccccc3C2=O)c(C)n1-c1cccc(C(=O)O)c1 was read as SENP7 block 51*, SENP1 FRET inh -26, SENP8 block-1 90*, SENP6 block 91*, SENP8 block-2 -9, SENP8 confirm 97*, SENP6 confirm 98*, SENP7 confirm 101*, Casp3 SENP sel 95* and SENP luc ctr 92*.
Screening COc1ccc(C2=NN(CN3C(=O)C(=O)c4ccccc43)C(c3ccc(Br)cc3)C2)cc1 (centres undefined) returned SENP7 block 81*, SENP1 FRET inh -1, SENP8 block-1 -5, SENP6 block -10, SENP8 block-2 5, SENP8 confirm -12, SENP6 confirm -8, SENP7 confirm 2, Casp3 SENP sel 4 and SENP luc ctr 0.
COc1ccc(-c2nc(C#N)c(NCCc3ccccc3)o2)cc1OC was read as SENP7 block 59*, SENP1 FRET inh -1, SENP8 block-1 57*, SENP6 block 72*, SENP8 block-2 inactive, SENP8 confirm 6, SENP6 confirm 66*, SENP7 confirm 90*, Casp3 SENP sel 56* and SENP luc ctr 59*.
For Cc1ccnc(NC(=O)c2ccccc2[N+](=O)[O-])c1 the results were SENP7 block -10, SENP1 FRET inh 2, SENP8 block-1 -1, SENP6 block 19 and SENP8 block-2 29.
Screening Cc1cc(C(=O)COC(=O)c2ccc(O)cc2)c(C)n1CC1CCCO1 (centres undefined) returned SENP7 block 2, SENP1 FRET inh 1, SENP8 block-1 26, SENP6 block 54*, SENP8 block-2 12, SENP8 confirm 54*, SENP6 confirm 49, SENP7 confirm 83*, Casp3 SENP sel 67* and SENP luc ctr 41.
Screening O=C(CCS(=O)(=O)Cc1cccc(Cl)c1)NCCc1ccccc1 returned SENP7 block -6, SENP1 FRET inh 3, SENP8 block-1 -10, SENP6 block -13 and SENP8 block-2 10.
For Cc1ccn2c(=O)nc(SCC(=O)c3ccc(Cl)cc3)nc2c1 the results were SENP7 block -8, SENP1 FRET inh -24, SENP8 block-1 9, SENP6 block -1 and SENP8 block-2 -16.
`CCc1ccc2oc(-c3cccc(NC(=O)c4cccnc4)c3)nc2c1` gave SENP7 block 47, SENP1 FRET inh 0, SENP8 block-1 37, SENP6 block 61*, SENP8 block-2 12, SENP8 confirm 6, SENP6 confirm -4, SENP7 confirm -1, Casp3 SENP sel 1 and SENP luc ctr 2.
Screening CCOc1ccc2nc(NC(=O)Nc3ccccc3)sc2c1 returned SENP7 block 36, SENP1 FRET inh -1, SENP8 block-1 -7, SENP6 block -3 and SENP8 block-2 11.
For c1ccc(CCNc2ncnc3c2cnn3-c2ccccc2)cc1 the results were SENP7 block 0, SENP1 FRET inh 1, SENP8 block-1 44, SENP6 block 58*, SENP8 block-2 8, SENP8 confirm 58*, SENP6 confirm 51*, SENP7 confirm 82*, Casp3 SENP sel 39 and SENP luc ctr 37.
Cc1cccc(/C=N\N=C\c2cccc(C)c2)c1 was read as SENP7 block 51*, SENP1 FRET inh 0, SENP8 block-1 17, SENP6 block 63*, SENP8 block-2 23, SENP8 confirm 19, SENP6 confirm 54*, SENP7 confirm 81*, Casp3 SENP sel 38 and SENP luc ctr 36.
For O=C(Nc1ccc(Nc2ccccc2)cc1)Nc1ccccc1Cl the results were SENP7 block 85*, SENP1 FRET inh 1, SENP8 block-1 86*, SENP6 block 88*, SENP8 block-2 -1, SENP8 confirm 71*, SENP6 confirm 89*, SENP7 confirm 99*, Casp3 SENP sel 56* and SENP luc ctr 63*.
`COc1ccc(NCc2nc3ccccc3n2CCOc2ccccc2)cc1` gave SENP7 block 17, SENP1 FRET inh -4, SENP8 block-1 -5, SENP6 block 12 and SENP8 block-2 17.
Screening N=C1S/C(=C\c2ccco2)C(=O)N1c1ccc2c(c1)OCO2 returned SENP7 block 3, SENP1 FRET inh 4, SENP8 block-1 -8, SENP6 block -29 and SENP8 block-2 19.
Screening COCC(=O)N1CCCC(C(=O)c2ccc(-c3ccccc3)c(F)c2)C1 (centres undefined) returned SENP7 block -4, SENP1 FRET inh 0, SENP8 block-1 -4, SENP6 block 2 and SENP8 block-2 7.
COc1ccc(S(=O)(=O)NCCC(=O)N2CCCN(C)CC2)cc1 was read as SENP7 block 1, SENP1 FRET inh 1, SENP8 block-1 -4, SENP6 block 6 and SENP8 block-2 17.
CC(=O)N=Cc1c(C)c(C#N)c(=O)n(C)c1O was read as SENP7 block 14, SENP1 FRET inh -32, SENP8 block-1 10, SENP6 block 57*, SENP8 block-2 -16, SENP8 confirm -23, SENP6 confirm -18, SENP7 confirm -6, Casp3 SENP sel -5 and SENP luc ctr -4.
`COC(=O)c1ccc(COc2ccccc2/C=C/C(=O)c2ccc(OCC(=O)O)cc2)cc1` gave SENP7 block 5, SENP1 FRET inh 0, SENP8 block-1 31, SENP6 block 55*, SENP8 block-2 17, SENP8 confirm 16, SENP6 confirm 10, SENP7 confirm 30, Casp3 SENP sel 27 and SENP luc ctr 49.
Screening Cc1nnc(SCC(=O)NC2CCCCC2)n1N returned SENP7 block -5, SENP1 FRET inh 0, SENP8 block-1 -7, SENP6 block 7 and SENP8 block-2 3.
For O=C(NCCNc1ccc([N+](=O)[O-])cc1)c1cccs1 the results were SENP7 block -7, SENP1 FRET inh -2, SENP8 block-1 -1, SENP6 block 16 and SENP8 block-2 19.
Oc1ccc(C=Nc2cccc3ccccc23)c(O)c1 was read as SENP7 block 33, SENP1 FRET inh -1, SENP8 block-1 44, SENP6 block 70*, SENP8 block-2 -435, SENP8 confirm -7, SENP6 confirm 2, SENP7 confirm 1, Casp3 SENP sel 9 and SENP luc ctr 1.
`Nn1c(SCc2ccc(F)cc2)nnc1-c1ccncc1` gave SENP7 block -1, SENP1 FRET inh 4, SENP8 block-1 4, SENP6 block -4 and SENP8 block-2 21.
Screening O=C(NC(=S)Nc1ccc2[nH]c(=O)[nH]c2c1)c1ccccc1[N+](=O)[O-] returned SENP7 block -2, SENP1 FRET inh -3, SENP8 block-1 1, SENP6 block -9 and SENP8 block-2 5.
